≈ marks a conversion by molar mass, not a printed value.
Assays:
[1] = target: CYP2C9 (Homo sapiens, UniProt P11712); assay: Time dependent inhibition of CYP2C9 in human liver microsomes assessed as enzyme remaining activity using cocktail of probe CYP as substrate at 50 uM; type: ADME; details: probe cocktail of CYP probe substrates, read-out: Activity
Method in brief: (§1)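 Time-dependent CYP inhibition in human liver microsomes, with test compound at 50 µM and a cocktail of probe CYP substrates.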

[2] = Solubility in PBS; type: physicochemical
Method in brief: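 Solubility measured in Dulbecco's phosphate-buffered saline.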

[3] = species: Homo sapiens; assay: Ratio of IC50 for Mer (unknown origin) to IC50 for Axl (unknown origin)
[4] = Permeability of compound by PAMPA assay; type: ADME; details: read-out: permeability
[5] = AUC (0 to 24 hrs) in CAnN.Cg-Foxnlnu/CrlCrlj mouse plasma at 50 mg/kg, po single dose measured up to 24 hrs by liquid chromatography tandem mass spectrometry; type: ADME, organism-based; parameters: route oral, dose 50 mg/kg, time <=24
[6] = Cmax in CAnN.Cg-Foxnlnu/CrlCrlj mouse plasma at 100 mg/kg, po single dose measured up to 24 hrs by liquid chromatography tandem mass spectrometry; type: ADME, organism-based; parameters: route oral, dose 100 mg/kg, time <=24
[7] = Tmax in CAnN.Cg-Foxnlnu/CrlCrlj mouse plasma at 25 mg/kg, po single dose measured up to 24 hrs by liquid chromatography tandem mass spectrometry; type: ADME, organism-based
[8] = tested on: CYP3A; assay: Time dependent inhibition of CYP3A in human liver microsomes assessed as enzyme remaining activity using cocktail of probe CYP as substrate at 50 uM; type: ADME; details: probe cocktail of CYP probe substrates, read-out: Activity; method in brief: as §1
[9] = AUC (0 to 24 hrs) in CAnN.Cg-Foxnlnu/CrlCrlj mouse plasma at 25 mg/kg, po single dose measured up to 24 hrs by liquid chromatography tandem mass spectrometry; type: ADME, organism-based; parameters: route oral, dose 25 mg/kg, time <=24
[10] = target: T1, Tyrosine-protein kinase Mer (Homo sapiens, UniProt Q12866); assay: Inhibition of Mer (unknown origin) by cell free assay
T1 sequence (Q12866 whole entry): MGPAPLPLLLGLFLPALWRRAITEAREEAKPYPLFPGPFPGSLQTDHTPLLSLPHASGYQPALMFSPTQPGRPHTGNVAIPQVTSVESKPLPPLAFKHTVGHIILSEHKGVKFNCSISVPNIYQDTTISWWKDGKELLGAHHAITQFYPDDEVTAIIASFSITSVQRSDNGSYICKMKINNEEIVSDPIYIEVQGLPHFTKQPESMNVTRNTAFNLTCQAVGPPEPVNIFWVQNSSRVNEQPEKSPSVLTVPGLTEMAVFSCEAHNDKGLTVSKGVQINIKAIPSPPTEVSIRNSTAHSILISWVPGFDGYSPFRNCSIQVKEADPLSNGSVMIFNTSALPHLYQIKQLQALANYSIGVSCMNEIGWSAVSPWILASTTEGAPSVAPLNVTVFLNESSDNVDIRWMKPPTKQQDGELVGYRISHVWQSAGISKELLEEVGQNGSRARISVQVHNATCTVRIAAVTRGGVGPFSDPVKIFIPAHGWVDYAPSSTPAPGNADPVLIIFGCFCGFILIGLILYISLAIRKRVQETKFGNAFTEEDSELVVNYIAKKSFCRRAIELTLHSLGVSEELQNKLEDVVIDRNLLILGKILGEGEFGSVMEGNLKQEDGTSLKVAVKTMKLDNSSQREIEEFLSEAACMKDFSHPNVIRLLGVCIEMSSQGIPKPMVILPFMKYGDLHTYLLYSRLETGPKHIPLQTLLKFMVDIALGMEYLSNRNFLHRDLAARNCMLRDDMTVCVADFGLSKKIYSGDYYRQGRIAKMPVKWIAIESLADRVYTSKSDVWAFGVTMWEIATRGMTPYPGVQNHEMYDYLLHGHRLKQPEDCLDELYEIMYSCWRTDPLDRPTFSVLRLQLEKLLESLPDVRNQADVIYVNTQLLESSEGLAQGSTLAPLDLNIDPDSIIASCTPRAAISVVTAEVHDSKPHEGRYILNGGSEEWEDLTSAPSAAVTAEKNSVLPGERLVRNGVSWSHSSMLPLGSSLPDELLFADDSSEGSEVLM

[11] = Cmax in CAnN.Cg-Foxnlnu/CrlCrlj mouse plasma at 25 mg/kg, po single dose measured up to 24 hrs by liquid chromatography tandem mass spectrometry; type: ADME, organism-based; parameters: route oral, dose 25 mg/kg, time <=24
[12] = target: T2, Tyrosine-protein kinase receptor UFO (Mus musculus, UniProt Q00993); assay: Inhibition of Axl in mouse BaF3 cells; type: cell-based
T2 sequence (Q00993 whole entry): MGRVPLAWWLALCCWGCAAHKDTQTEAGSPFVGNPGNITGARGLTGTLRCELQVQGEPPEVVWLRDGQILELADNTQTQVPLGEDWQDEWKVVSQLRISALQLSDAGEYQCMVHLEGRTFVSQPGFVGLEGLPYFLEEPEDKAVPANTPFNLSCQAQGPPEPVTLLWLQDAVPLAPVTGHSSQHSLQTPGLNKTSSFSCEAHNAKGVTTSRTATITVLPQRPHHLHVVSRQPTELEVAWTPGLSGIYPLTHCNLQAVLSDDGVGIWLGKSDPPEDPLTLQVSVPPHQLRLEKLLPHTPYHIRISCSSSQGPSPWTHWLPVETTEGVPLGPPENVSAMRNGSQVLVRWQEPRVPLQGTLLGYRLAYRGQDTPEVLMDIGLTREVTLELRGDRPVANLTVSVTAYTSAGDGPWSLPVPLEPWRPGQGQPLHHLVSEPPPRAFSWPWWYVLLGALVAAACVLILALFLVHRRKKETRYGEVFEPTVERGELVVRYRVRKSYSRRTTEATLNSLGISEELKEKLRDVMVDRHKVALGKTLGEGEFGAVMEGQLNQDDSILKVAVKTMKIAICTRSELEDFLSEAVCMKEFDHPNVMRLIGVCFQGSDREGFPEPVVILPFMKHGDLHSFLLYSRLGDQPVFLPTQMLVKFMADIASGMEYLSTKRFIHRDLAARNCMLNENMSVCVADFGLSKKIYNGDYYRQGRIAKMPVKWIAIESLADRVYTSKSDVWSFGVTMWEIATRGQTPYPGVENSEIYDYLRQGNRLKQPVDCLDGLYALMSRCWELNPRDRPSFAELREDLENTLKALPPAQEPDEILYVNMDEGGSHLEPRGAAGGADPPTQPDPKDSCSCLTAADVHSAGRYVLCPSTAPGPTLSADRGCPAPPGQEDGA

Chain of CYP2C9 (P11712 whole entry): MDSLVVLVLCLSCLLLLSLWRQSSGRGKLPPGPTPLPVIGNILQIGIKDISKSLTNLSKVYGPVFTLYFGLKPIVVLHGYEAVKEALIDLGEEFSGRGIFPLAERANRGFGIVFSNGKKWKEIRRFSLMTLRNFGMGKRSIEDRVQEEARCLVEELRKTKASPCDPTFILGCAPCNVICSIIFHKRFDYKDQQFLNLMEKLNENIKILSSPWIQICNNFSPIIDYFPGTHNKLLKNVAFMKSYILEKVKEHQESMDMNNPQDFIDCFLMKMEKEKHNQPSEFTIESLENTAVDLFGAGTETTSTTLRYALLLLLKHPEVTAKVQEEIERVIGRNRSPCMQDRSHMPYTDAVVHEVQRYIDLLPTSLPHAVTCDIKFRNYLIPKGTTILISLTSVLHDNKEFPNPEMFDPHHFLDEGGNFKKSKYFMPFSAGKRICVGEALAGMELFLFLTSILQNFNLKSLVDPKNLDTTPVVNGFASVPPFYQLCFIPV

activity at 50 µM [1]: 87%
solubility [2]: 83 µM (≈ 55.5 µg/mL)
Ratio IC50 [3]: 37
Papp [4]: 0.91 ×10⁻⁶ cm/s
AUC(0-t) [5]: 56700 ng·h/mL
Cmax [6]: 10900 ng/mL
Tmax [7]: 2 h
activity at 50 µM [8]: 51%
AUC(0-t) [9]: 22900 ng·h/mL
IC50 [10]: 190 nM
Cmax [11]: 2340 ng/mL
IC50 [12]: 28 nM
SMILES: Cc1ccc(-n2c(=O)c(C(=O)Nc3ccc(Oc4ncnc5c4CCN(CC4CCN(C)CC4)C5)c(F)c3)cn(C3CCCC3)c2=O)nc1
